# SUMO1-SIM PPI – modulators of SUMO1 protein-protein interactions, primary screen, biochemical, uHTS. Small ubiquitin-related modifier 1 (Homo sapiens), P63165. SUMO1 binding to a labelled peptide, TR-FRET, 1 h. 0.33% of 360,000 active. inhibition, % at 20 µM; in the data active = inhibition above about 37%
# DSG3 Ab inh – inhibitors of pemphigus antibody binding to DSG3, primary screen, biochemical, bead-based, flow cytometry, scFv-GFP; binding (percent of control), % at 10 µM; 0.48% of 310,000 active; AID 588358, 2011; DSG3-coupled beads, scFv-anti-DSG3-GFP binding; hits give low values; Desmoglein-3 (Homo sapiens), P32926;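 active = binding more than 3 SD below its plate's average and above zero; inconclusive = below that plate limit but binding exactly zero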;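 also: hits lower antibody fragment binding to DSG3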
# Target sequence (P32926 whole entry, looked up, the tested form may be a part): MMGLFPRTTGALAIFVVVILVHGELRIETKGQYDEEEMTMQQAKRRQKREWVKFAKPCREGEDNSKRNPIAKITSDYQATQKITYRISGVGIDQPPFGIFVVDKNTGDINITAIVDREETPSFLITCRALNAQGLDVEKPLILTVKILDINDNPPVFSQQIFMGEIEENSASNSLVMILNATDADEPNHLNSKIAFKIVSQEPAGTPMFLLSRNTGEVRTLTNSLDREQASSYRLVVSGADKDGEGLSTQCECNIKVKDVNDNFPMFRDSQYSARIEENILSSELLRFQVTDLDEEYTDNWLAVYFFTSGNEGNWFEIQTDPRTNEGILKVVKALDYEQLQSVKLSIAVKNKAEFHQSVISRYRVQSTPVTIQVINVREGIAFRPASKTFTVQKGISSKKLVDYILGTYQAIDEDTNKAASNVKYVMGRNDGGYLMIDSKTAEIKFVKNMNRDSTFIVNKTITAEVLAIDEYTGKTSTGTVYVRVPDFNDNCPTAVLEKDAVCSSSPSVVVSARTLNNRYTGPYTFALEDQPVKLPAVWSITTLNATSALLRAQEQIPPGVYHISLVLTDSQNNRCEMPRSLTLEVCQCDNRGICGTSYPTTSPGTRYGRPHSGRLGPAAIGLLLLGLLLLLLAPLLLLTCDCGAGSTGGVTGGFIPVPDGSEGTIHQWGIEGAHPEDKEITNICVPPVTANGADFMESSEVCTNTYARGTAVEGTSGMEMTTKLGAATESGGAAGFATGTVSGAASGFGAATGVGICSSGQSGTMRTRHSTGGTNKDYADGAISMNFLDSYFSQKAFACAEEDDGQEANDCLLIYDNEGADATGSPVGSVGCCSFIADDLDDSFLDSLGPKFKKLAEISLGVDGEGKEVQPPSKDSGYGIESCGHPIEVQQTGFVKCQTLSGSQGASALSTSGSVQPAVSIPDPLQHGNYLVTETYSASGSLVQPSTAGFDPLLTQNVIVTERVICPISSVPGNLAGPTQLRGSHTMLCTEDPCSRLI
# LMPTP inh – LMPTP phosphatase inhibitors, primary screen, biochemical, fluorescence intensity, uHTS | recombinant LMPTP-A, OMFP fluorogenic substrate | inhibition, % at 20 µM | 0.22% of 360,000 active | AID 651560, 2012;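 active = compounds that cut the enzyme signal by at least half of the control window in the single-dose screen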;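 also: plate controls were DMSO wells with enzyme plus substrate for no effect and substrate without enzyme for full effect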
#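 Material: LMPTP-A; amount: 0.625 nM enzyme; doses: single 20 µM dose; times: reaction 50 min, room temperature, dark; technique: fluorescence intensity of OMFP turnover product; benchmarks: no-enzyme and uninhibited controls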
# Scp1 inh – Scp-1 phosphatase inhibitors, primary screen, biochemical, colorimetric, uHTS | Recombinant Scp1, phosphopeptide, malachite green phosphate absorbance | inhibition, % at 20 µM | 0.88% of 340,000 active | AID 493091, 2011;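 active = inhibition above about 50% at 20 µM, limit read from the data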;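 also: plate controls were DMSO wells with enzyme for no effect and wells lacking enzyme for full effect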
#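 Times: enzyme reaction 45 min at room temperature, colour 5 min, stabilisation 30 min. Material: SCP-1 catalytic fragment, aa 76-261. Medium: Acidic Tris acetate buffer with magnesium and detergent. Signal: colorimetric free-phosphate detection, absorbance 630 nm. Read-out basis: % inhibition of SCP-1 phosphate liberation. Reagent: Phosphorylated 17-residue peptide substrate.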
# STEP inh – STEP phosphatase inhibitors, primary screen, biochemical, fluorescence intensity, uHTS | 0.25% of 360,000 active | AID 588621, 2011 | inhibition, % at 20 µM | Tyrosine-protein phosphatase non-receptor type 5 (Homo sapiens), P54829 | recombinant STEP, OMFP fluorogenic substrate;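 active = inhibition at 20 µM, scaled per plate between control wells, above about 37%, limit read from the data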;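 also: 0% = DMSO with enzyme and substrate and 100% = substrate only without enzyme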
#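 material = STEP tyrosine phosphatase | reagent = fluorogenic phosphatase substrate OMFP at 25 µM final | doses = single compound dose of 20 µM, 1% DMSO final | schedule = 20 min reaction, room temperature, in the dark | measured by = fluorescence, 480/540 nm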
# STEP conf – STEP phosphatase inhibitor hit confirmation, biochemical, fluorescence intensity, single concentration. shares compounds with STEP inh. recombinant STEP, OMFP fluorogenic substrate. inhibition, % at 20 µM. 32% of 520 active; call rule not given here;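 also: 0% = enzyme with substrate plus DMSO and 100% = substrate without enzyme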
# Starred values were filed as active, the others as inactive; ? = inconclusive; / = no result shown. Only some compounds are listed: those with a hit (about 1.7% of all), similar ones and a draw of the others.
SMILES,SUMO1-SIM PPI,DSG3 Ab inh,LMPTP inh,Scp1 inh,STEP inh,STEP conf
O=C(Nc1nc2nccc(-c3ccccc3)n2n1)c1ccc(F)cc1,4,106,1,-3,52*,-1
CCCn1c(SCC(=O)c2c(C)[nH]c(C)c2C(=O)OCC)nc2ccccc21,4,103,1,-4,59*,26
COc1ccc(N2CCN(C(c3cccs3)C(C)NC(=O)C(=O)N3CCCC3)CC2)cc1 (stereo not given),-5,105,0,-7,60*,14
Cc1nnc2sc(-c3ccc(NC(=O)c4ccc(-c5ccc(Cl)cc5Cl)o4)cc3)nn12,31,186,56*,36,95*,60*
C=CCN1CCc2nc(N)sc2CC1,-19,/,20,-11,0,/
COC(=O)c1ccc(COC(=O)CCc2nc(-c3ccccc3)c(-c3ccccc3)o2)cc1,0,109,4,-13,38*,-5
COc1cccc(/C=N/Nc2ncnc3c2[nH]c2ccc(C)cc23)c1OC,90*,107,26,20,77*,4
CCc1cccc(C)c1NC(=S)N(CCCN1CCOCC1)Cc1cccnc1,4,105,-5,-5,41*,5
Cc1c(C(=O)N/N=C/c2ccccn2)nnn1-c1nonc1N,-9,118,-2,-5,4,/
CCOC(=O)c1c(C)[nH]c(C)c1C(=O)CSc1nc2ccccc2n1CCC#N,3,98,0,-4,14,/
O=C(CSc1nc(-c2ccc(F)cc2)nc2c1Cc1ccccc1O2)Nc1cccc(C(=O)O)c1,108*,86,88*,89*,97*,13*
Cc1c(C)c2ccc(OCC(=O)Nc3ccc(S(N)(=O)=O)cc3)c(C)c2oc1=O,18,98,31,45,46*,74*
N/C(=N\OC(=O)c1cccc2ccccc12)c1cccc([N+](=O)[O-])c1,-7,99,10,49,62*,24*
CN(C)CCCNCCCCNC(=O)/C=N/O,-2,103,-13,-12,-2,/
O=C(O)c1cccc(NC(=S)NC(NC(=O)c2cccc([N+](=O)[O-])c2)C(Cl)(Cl)Cl)c1 (stereo not given),98*,88,-1,-8,63*,8
COc1ccc(C2=NN(C(C#N)c3ccc(OC)cc3)C(c3ccccc3)C2)cc1 (stereo not given),-4,127,2,-16,4,/
CC(=O)c1c(C)[nH]c(C(=O)OCC(=O)NC(C)c2ccccc2)c1C (stereo not given),4,107,-1,/,-4,/
O=C(Nc1ccc(OC(F)(F)F)cc1)C1CCCN(S(=O)(=O)c2cccnc2)C1 (stereo not given),1,100,1,-3,39*,3
COc1ccc(/C=N/NC(=O)c2nnn(-c3nonc3N)c2CN(C)c2ccccc2)cc1,-5,102,3,-6,73*,-2
Cc1ccc(C(=O)N/N=C\c2ccc(-c3ccc([N+](=O)[O-])cc3)o2)cn1,24,119,33,1,60*,0
Cc1cc(Cl)ccc1NC(=S)N(CCCN1CCOCC1)Cc1cccs1,0,98,-2,-2,57*,12
O=C(Nc1ccccc1Cl)c1cc(=O)c2ccccc2o1,-17,122,0,-3,0,/
COc1ccc(N=c2ssnc2Cl)cc1,-2,87,45,-7,6,/
COC(=O)N/N=C/c1cc(N=Nc2ccccc2Cl)ccc1O,11,102,6,35,9,/
Cc1ccc(C)c(NC(=O)c2cccc(Oc3ccc([N+](=O)[O-])cc3Cl)c2)c1,-3,105,14,-8,77*,18
SMILES,SUMO1-SIM PPI,DSG3 Ab inh,LMPTP inh,Scp1 inh,STEP inh,STEP conf
Cn1c(=O)n(CC(=O)OCc2ccccc2)c(=O)c2c1nc1n2CCCN1C1CCCCC1,1,115,1,-2,0,/
COc1ccccc1C(=O)NCCC(=O)Nc1ncccc1C,-13,102,-8,-9,-2,/
COc1ccc(NC(=S)N2CCC(N(C)CC3CCCO3)CC2)cc1Cl (stereo not given),-2,104,-5,2,50*,42*
CCOc1cc(NC(=O)C2CC2)c(OCC)cc1NC(=O)CCn1nnc2ccccc21,-1,100,0,32,63*,-10
O=C(O)c1ccc(NC(=S)NC(=O)c2ccc(-c3ccc(Br)cc3)o2)cc1,86*,/,80*,8,97*,11
CC1=C(C(=O)OC(C)C)[C@@H](c2ccc(C)o2)NC(=O)N1,3,106,0,-7,120*,2
O=C(N/N=C/c1cccnc1)c1ccc(NC(=O)c2ccc(Cl)cc2)cc1,18,107,9,3,53*,11
COc1cccc(-c2cc(C(=O)Nc3nc4ccccc4s3)c3ccccc3n2)c1,-4,97,3,10,71*,41*
COC(=O)c1ccc([N+](=O)[O-])cc1N1C(=O)C2C3CCC(C3)C2C1=O (stereo not given),-18,95,-2,-8,64*,-3
Cc1cc2nc(-c3cccnc3SCC(=O)NCc3ccco3)[nH]c2cc1C,14,100,5,-8,1,/
O=C(CSc1ccccc1F)Nc1ccc2c(c1)OCO2,0,124,-2,-5,0,/
CCOCCCNC(=S)NC1CC2CCC(C1)N2Cc1ccccc1 (stereo not given),2,/,1,-3,55*,25
CS(=O)(=O)c1ccc(Cl)c(NC(=O)c2ccc(-n3cncn3)c([N+](=O)[O-])c2)c1,-28,101,-2,/,-1,/
Cc1ccc(S(=O)(=O)NCC(=O)N2CCN(c3ccc(F)cc3)CC2)cc1,-2,/,-2,-4,40*,-3
CC1=CC(C)(C)N(C(=O)c2ccccc2)c2ccccc21,-6,98,0,-14,3,/
Cc1ccc(S(=O)(=O)N2CCCCC2)cc1NC(=O)c1ccc(=O)[nH]c1,12,107,54*,/,54*,66*
COc1ccc(OC)c(S(=O)(=O)Oc2ccc(N)c3ccccc23)c1,-14,99,3,-11,-1,/
CCCc1cc(C(=O)N2CCCC(C(=O)c3cccc4ccccc34)C2)n(C)n1 (stereo not given),-5,100,1,-3,49*,1

# Screening data (PubChem)
